Reference: ChEMBL document CHEMBL4043097, “Synthesis and evaluation of hydroxychalcones as multifunctional non-purine xanthine oxidase inhibitors for the treatment of hyperuricemia” (Bioorg Med Chem Lett, 2017)

Tests used:
[1] = target: T1, Xanthine dehydrogenase/oxidase (Bos taurus, UniProt P80457); test: Inhibition of bovine milk xanthine oxidase pre-incubated for 30 mins followed by xanthine addition and measured every 30 secs for 5 mins by spectrophotometry
[2] = Antioxidant activity assessed as ABTS free radical scavenging activity by measuring trolox equivalents after 6 mins; assay type: functional
Summary of the method: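 ABTS radical scavenging, expressed as trolox equivalent: (mmol trolox)/(mmol tested compound).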

[3] = Antioxidant activity assessed as DPPH free radical scavenging activity incubated for 30 mins; assay type: functional
[4] = Antioxidant activity assessed as DPPH free radical scavenging activity incubated for 30 mins at 2000 uM; assay type: functional
Summary of the method: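 DPPH radical scavenging, given as percent inhibitory rate with test compound at 2000 µM.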

[5] = target: T1, Xanthine dehydrogenase/oxidase; test: Inhibition of bovine milk xanthine oxidase at 1000 uM pre-incubated for 30 mins followed by xanthine addition and measured every 30 secs for 5 mins by spectrophotometry; settings: cattle
Summary of the method: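 XO inhibition tested up to 1000 µM, the highest concentration tested; compounds precipitate above this. IC50 values from three experiments, reported as mean ± SEM.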

[6] = tested on: Mus musculus; test: Anti-hyperuricemic activity in potassium oxonate-induced hyperuricemic Kun-Ming mouse assessed as serum uric acid level at 10 mg/kg/day, ig for 7 days and measured 1 hr post last dose (reference value: 5.89 +/- 0.36 mg/dl); assay type: functional
[7] = tested on: Mus musculus; test: Anti-hyperuricemic activity in potassium oxonate-induced hyperuricemic Kun-Ming mouse assessed as serum uric acid level at 50 mg/kg/day, ig for 7 days and measured 1 hr post last dose (reference value: 5.89 +/- 0.36 mg/dl); assay type: functional
[8] = tested on: Mus musculus; test: Anti-hyperuricemic activity in potassium oxonate-induced hyperuricemic Kun-Ming mouse assessed as xanthine oxidase activity per gram of protein at 10 mg/kg/day, ig for 7 days and measured 1 hr post last dose (reference value: 81.5 +/- 1.4 U/g protein); assay type: functional
[9] = tested on: Mus musculus; test: Anti-hyperuricemic activity in potassium oxonate-induced hyperuricemic Kun-Ming mouse assessed as xanthine oxidase activity per gram of protein at 50 mg/kg/day, ig for 7 days and measured 1 hr post last dose (reference value: 81.5 +/- 1.4 U/g protein); assay type: functional
[10] = tested on: Mus musculus; test: Toxicity in Kun-Ming mouse assessed as induction of mortality at 5000 mg/kg, ig measured continuously for first 4 hrs and intermittently for next 24 hrs; assay type: organism-based; settings: in vivo, po
Summary of the method: (§1)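 Mice received a single 5,000 mg/kg dose. They were watched continuously for the first 4 h and intermittently over the next 24 h for abnormal behaviour and mortality. Water intake, food intake and body weight were tracked over the experimental period. The protocol was adapted from an earlier reported acute toxicity study.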

[11] = tested on: Mus musculus; test: Toxicity in Kun-Ming mouse assessed as effect on water consumption at 5000 mg/kg, ig measured continuously for first 4 hrs and intermittently for next 24 hrs; assay type: organism-based; settings: in vivo, po; summary of the method: as §1
[12] = tested on: Mus musculus; test: Toxicity in Kun-Ming mouse assessed as effect on food consumption at 5000 mg/kg, ig measured continuously for first 4 hrs and intermittently for next 24 hrs; assay type: organism-based; settings: in vivo, po; summary of the method: as §1
[13] = tested on: Mus musculus; test: Toxicity in Kun-Ming mouse assessed as induction of body weight reduction at 5000 mg/kg, ig measured continuously for first 4 hrs and intermittently for next 24 hrs; assay type: organism-based; settings: in vivo, po; summary of the method: as §1
[14] = target: T1, Xanthine dehydrogenase/oxidase; test: Mixed type inhibition of bovine milk xanthine oxidase pre-incubated for 30 mins followed by xanthine addition and measured every 30 secs for 5 mins by spectrophotometry based L-B plot analysis; settings: cattle
Summary of the method: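 Inhibition type from Michaelis–Menten kinetics. Initial XO velocity measured at increasing xanthine concentrations with inhibitor at 0, 25, 50 and 100 µM. Activity read as change in absorbance at 295 nm per unit time; mode assigned from overlaid Lineweaver–Burk reciprocal plots.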

[15] = tested on: Mus musculus; test: Anti-hyperuricemic activity in potassium oxonate-induced hyperuricemic Kun-Ming mouse assessed as reduction in serum uric acid level at 10 and 50 mg/kg/day, ig for 7 days and measured 1 hr post last dose; assay type: functional, organism-based

T1 sequence (P80457 whole entry): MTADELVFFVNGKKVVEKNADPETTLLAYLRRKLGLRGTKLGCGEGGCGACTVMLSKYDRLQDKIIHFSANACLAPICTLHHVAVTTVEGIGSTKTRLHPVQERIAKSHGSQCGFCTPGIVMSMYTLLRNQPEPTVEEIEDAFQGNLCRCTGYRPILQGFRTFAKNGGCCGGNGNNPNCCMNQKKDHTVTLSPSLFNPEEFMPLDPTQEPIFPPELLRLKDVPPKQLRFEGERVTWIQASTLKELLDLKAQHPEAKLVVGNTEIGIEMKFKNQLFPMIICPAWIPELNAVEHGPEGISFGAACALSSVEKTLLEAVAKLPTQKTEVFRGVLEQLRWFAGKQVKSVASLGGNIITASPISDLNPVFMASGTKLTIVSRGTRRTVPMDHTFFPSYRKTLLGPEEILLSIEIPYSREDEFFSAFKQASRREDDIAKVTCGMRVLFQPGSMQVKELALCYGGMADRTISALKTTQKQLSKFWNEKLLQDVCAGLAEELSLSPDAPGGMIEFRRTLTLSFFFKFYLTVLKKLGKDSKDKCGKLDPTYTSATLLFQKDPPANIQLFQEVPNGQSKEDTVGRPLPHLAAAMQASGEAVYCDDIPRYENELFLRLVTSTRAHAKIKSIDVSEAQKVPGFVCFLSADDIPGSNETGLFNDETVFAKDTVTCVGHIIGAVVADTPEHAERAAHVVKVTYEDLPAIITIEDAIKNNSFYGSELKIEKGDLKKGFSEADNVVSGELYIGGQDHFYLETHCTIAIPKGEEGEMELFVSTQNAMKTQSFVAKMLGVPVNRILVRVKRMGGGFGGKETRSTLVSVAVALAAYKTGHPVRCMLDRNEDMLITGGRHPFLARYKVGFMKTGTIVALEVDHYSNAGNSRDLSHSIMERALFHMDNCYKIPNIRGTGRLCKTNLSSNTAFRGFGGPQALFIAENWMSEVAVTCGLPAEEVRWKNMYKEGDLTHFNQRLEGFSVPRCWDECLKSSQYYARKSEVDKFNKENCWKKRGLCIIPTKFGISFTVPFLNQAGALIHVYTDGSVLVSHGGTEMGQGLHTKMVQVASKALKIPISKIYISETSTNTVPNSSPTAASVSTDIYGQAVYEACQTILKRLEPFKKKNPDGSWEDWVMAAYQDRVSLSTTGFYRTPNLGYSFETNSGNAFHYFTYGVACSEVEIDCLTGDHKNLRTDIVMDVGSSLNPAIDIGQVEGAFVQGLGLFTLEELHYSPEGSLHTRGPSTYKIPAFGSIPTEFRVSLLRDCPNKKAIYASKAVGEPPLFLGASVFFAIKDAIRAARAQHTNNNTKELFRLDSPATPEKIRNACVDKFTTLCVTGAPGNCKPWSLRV

SMILES | IC50 [1] [µM] | Activity (mmolequiv/mmol) [2] | inhibition [4] [%] | also measured
O=C(/C=C/c1cccc(O)c1)c1ccccc1O | 91.8 | 0.93 |  | IC50 [3]: 108 µM
O=C(/C=C/c1ccc(O)cc1)c1ccccc1 [4-HYDROXYCHALCONE] | 159 | < 0.1 | 25.7 | 
O=C(/C=C/c1ccccc1)c1ccccc1 [CHALCONE] |  | < 0.1 | 18.4 | inhibition (INH) [5]: Not Active
O=C(/C=C/c1ccc(O)cc1)c1ccc(O)cc1 [4,4'-DIHYDROXYCHALCONE] | 117 | 0.43 | 35.9 | 
O=C(/C=C/c1cccc(O)c1)c1ccc(O)cc1O | 108 | 0.45 | 38.6 | 
Oc1ccc(/C=C/c2cc(O)cc(O)c2)cc1 [RESVERATROL] |  | 0.65 |  | IC50 [3]: 95.1 µM
O=C(/C=C/c1ccc(O)cc1O)c1ccccc1 |  | < 0.1 | 10.8 | inhibition (INH) [5]: Not Active
O=C(/C=C/c1ccccc1)c1cccc(O)c1 | 165 | < 0.1 | 11.7 | 
O=C(/C=C/c1ccc(O)cc1)c1cccc(O)c1 | 133 | 0.16 | 19.7 | 
O=C(/C=C/c1ccc(O)cc1)c1ccc(O)cc1O [ISOLIQUIRITIGENIN] | 47.3 | 0.51 |  | IC50 [3]: 287 µM; Activity [6]: 5.14 mg/dL; Activity [7]: 4.45 mg/dL; Activity [8]: 70.5 U/g protein; Activity [9]: 62 U/g protein; Activity [10]: Non-Toxic; Activity [11]: Non-Toxic; Activity [12]: Non-Toxic; Activity [13]: Non-Toxic
O=C(/C=C/c1cccc(O)c1)c1ccccc1 [3-HYDROXY CHALCONE] | 228 | < 0.1 | 11.3 | 
O=C(/C=C/c1ccccc1)c1ccc(O)cc1O [2',4'-DIHYDROXYCHALCONE] | 107 | 0.38 |  | IC50 [3]: 197 µM
O=C(/C=C/c1ccccc1O)c1ccccc1O | 87.4 | 0.17 | 28 | 
O=C(/C=C/c1ccccc1O)c1ccccc1 | 145 | < 0.1 | 10.8 | 
O=C(/C=C/c1ccccc1O)c1ccc(O)cc1O | 56.8 | 0.87 |  | inhibition (INH) [14]: Active; IC50 [3]: 128 µM; Activity [6]: 5.21 mg/dL; Activity [7]: 4.5 mg/dL; Activity [8]: 73.2 U/g protein; Activity [9]: 64.1 U/g protein; Activity [15]: Dose-dependent effect; Activity [10]: Non-Toxic; Activity [11]: Non-Toxic; Activity [12]: Non-Toxic; Activity [13]: Non-Toxic
O=C(/C=C/c1ccccc1)c1ccc(O)cc1 [4'-HYDROXYCHALCONE] |  | < 0.1 | 12.5 | inhibition (INH) [5]: Not Active
O=C(/C=C/c1ccc(O)cc1)c1ccccc1O | 79.4 | 0.24 | 23.1 | 
O=C(/C=C/c1cccc(O)c1)c1cccc(O)c1 | 88.3 | 0.18 | 24.3 | 
O=C(/C=C/c1ccccc1)c1ccccc1O [2'-HYDROXYCHALCONE] | 71.3 | < 0.1 | 13.5 | 
Oc1ncnc2[nH]ncc12 [ALLOPURINOL] |  | < 0.1 | 20.5 | Activity [6]: 4.14 mg/dL; Activity [8]: 50.9 U/g protein
